Assay results as given in ChEMBL document CHEMBL4334465, “SAR Studies on Aromatic Acylhydrazone-Based Inhibitors of Fungal Sphingolipid Synthesis as Next-Generation Antifungal Agents” (J Med Chem, 2019).
Values after ≈ are worked out from the molar mass of the structure shown.

Assays:
[1] = test system: Cryptococcus neoformans; experiment: Antifungal activity against Cryptococcus neoformans H99 measured after 24 to 72 hrs; type: functional; conditions: var grubii H99
Outline: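 Modified CLSI broth microdilution with inoculum per M27A3. Compounds were serially diluted 32 to 0.03 μg/mL. Media: C. neoformans in HEPES-buffered YNB without amino acids (pH 7.0, 2% glucose); Candida strains in YNB without ammonium sulfate or amino acids plus 1% asparagine (pH 7.0, 2% glucose); A. fumigatus in RPMI (pH 7.0, 2% glucose).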

[2] = test system: Cryptococcus neoformans; experiment: Fungicidal activity against Cryptococcus neoformans H99 measured after 48 hrs by time-kill assay; type: functional, var grubii H99
Outline: (§1)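 Overnight C. neoformans washed in PBS and resuspended in HEPES-buffered YNB, pH 7.4. 2 × 10⁴ cells exposed to a range of drug concentrations in 10 mL with 0.5% DMSO final, at 37°C, 5% CO₂, shaking at 200 rpm. Aliquots sampled over 96 h, diluted and plated on YPD; CFU counted after 48 h at 30°C.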

[3] = test system: A549; experiment: Cytotoxicity against human A549 cells after 24 to 48 hrs by MTT assay; type: functional; conditions: read-out: LD50 (the source's name)
Outline: (§2)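 A549 and HepG2 kept in DMEM with 10% FBS and 1% pen-strep. At passage 7, seeded at 10⁵ cells/well and allowed to adhere 14 h. Compound added at 0.03–128 μg/mL, untreated wells as controls. Incubation 37°C, 5% CO₂ for 24 or 48 h. MTT (5 mg/mL in PBS) added for 4 h, formazan dissolved in DMSO, OD570.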

[4] = test system: HepG2; experiment: Cytotoxicity against human HepG2 cells after 24 to 48 hrs by MTT assay; type: functional; conditions: read-out: LD50 (the source's name); outline: as §2
[5] = Selectivity index, ratio of LD50 for human A549 cells to MIC80 for Cryptococcus neoformans H99; type: toxicity; conditions: read-out: Selectivity Index
Outline: (§3)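 SI = LD₅₀/MIC₈₀. Cytotoxicity: A549 or HepG2 cells (DMEM, 10% FBS, passage 7, 10⁵ cells/well) adhered 14 h, then exposed to 0.03–128 μg/mL for 24 or 48 h at 37°C, 5% CO₂; MTT 4 h, formazan dissolved in DMSO, read at 570 nm. MIC₈₀ against C. neoformans from broth microdilution in HEPES-buffered YNB, pH 7.0.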

[6] = Selectivity index, ratio of LD50 for human HepG2 cells to MIC80 for Cryptococcus neoformans H99; type: toxicity; conditions: read-out: Selectivity Index; outline: as §3
[7] = test system: Cryptococcus neoformans; experiment: Fungicidal activity against Cryptococcus neoformans H99 measured after 72 hrs by time-kill assay; type: functional, var grubii H99; outline: as §1
[8] = test system: Cryptococcus neoformans; experiment: Fungicidal activity against Cryptococcus neoformans H99 measured after 24 hrs by time-kill assay; type: functional, var grubii H99; outline: as §1

SMILES | MIC80 [1] | MFC100 [2] | CC50 [3] | CC50 [4] | selectivity ratio [5] | selectivity ratio [6] | MFC100 [7] | MFC100 [8]
O=C(N/N=C/c1cc(Cl)ccc1O)c1cccc(F)c1F | 1 µg/mL (≈ 3.22 µM) | 0.5 µg/mL (≈ 1.61 µM) | 72 µg/mL (≈ 232 µM) | 32 µg/mL (≈ 103 µM) | 72 | 32 |  | 
Cc1ccc(O)c(/C=N/NC(=O)c2ccc(Br)c(Br)c2)c1 | 0.12 µg/mL (≈ 0.291 µM) |  | 16 µg/mL (≈ 38.8 µM) | 16 µg/mL (≈ 38.8 µM) | 133 | 133 | 0.5 µg/mL (≈ 1.21 µM) | 
O=C(N/N=C/c1ccc(Br)cc1O)c1cccc(C(F)(F)F)c1 | 0.5 µg/mL (≈ 1.29 µM) | 2 µg/mL (≈ 5.17 µM) | 64 µg/mL (≈ 165 µM) | 16 µg/mL (≈ 41.3 µM) | 128 | 32 |  | 
O=C(N/N=C/c1cc(Cl)cc(Cl)c1O)c1cccc(Br)c1Br | 1 µg/mL (≈ 2.14 µM) | 1 µg/mL (≈ 2.14 µM) | 64 µg/mL (≈ 137 µM) | 16 µg/mL (≈ 34.3 µM) | 64 | 16 |  | 
O=C(N/N=C/c1c(O)ccc2ccccc12)c1ccc(Br)cc1Br | 0.12 µg/mL (≈ 0.268 µM) | 0.5 µg/mL (≈ 1.12 µM) | 16 µg/mL (≈ 35.7 µM) | 64 µg/mL (≈ 143 µM) | 133 | 533 |  | 
Cc1ccc(O)c(/C=N/NC(=O)c2cc(Br)ccc2Br)c1 | 1 µg/mL (≈ 2.43 µM) | 0.5 µg/mL (≈ 1.21 µM) | 32 µg/mL (≈ 77.7 µM) | 32 µg/mL (≈ 77.7 µM) | 32 | 32 |  | 
O=C(N/N=C/c1cc(Br)cc(Br)c1O)c1ccc(C(F)(F)F)cc1F | 0.12 µg/mL (≈ 0.248 µM) | 0.5 µg/mL (≈ 1.03 µM) | 64 µg/mL (≈ 132 µM) | 16 µg/mL (≈ 33.1 µM) | 533 | 133 |  | 
O=C(N/N=C/c1cc(Br)ccc1O)c1ccc(Br)c(Br)c1 | 0.25 µg/mL (≈ 0.524 µM) |  | 8 µg/mL (≈ 16.8 µM) | 8 µg/mL (≈ 16.8 µM) | 32 | 32 | 1 µg/mL (≈ 2.1 µM) | 
O=C(N/N=C/c1cc(Br)ccc1O)c1cc(Br)ccc1Br | 0.25 µg/mL (≈ 0.524 µM) | 1 µg/mL (≈ 2.1 µM) | 16 µg/mL (≈ 33.5 µM) | 32 µg/mL (≈ 67.1 µM) | 64 | 128 |  | 
O=C(N/N=C/c1cc(Br)ccc1O)c1ccccc1C(F)(F)F | 1 µg/mL (≈ 2.58 µM) |  | 16 µg/mL (≈ 41.3 µM) | 16 µg/mL (≈ 41.3 µM) | 16 | 16 | 1 µg/mL (≈ 2.58 µM) | 
N#Cc1ccc(C(=O)N/N=C/c2cc(Br)cc(Br)c2O)cc1 | 0.06 µg/mL (≈ 0.142 µM) |  | 64 µg/mL (≈ 151 µM) | 16 µg/mL (≈ 37.8 µM) | 1070 | 267 | 1 µg/mL (≈ 2.36 µM) | 
O=C(N/N=C/c1ccc(Br)cc1O)c1cccc(Br)c1 | 0.5 µg/mL (≈ 1.26 µM) | 0.25 µg/mL (≈ 0.628 µM) | 64 µg/mL (≈ 161 µM) | 8 µg/mL (≈ 20.1 µM) | 128 | 16 |  | 
O=C(N/N=C/c1ccc(Br)cc1O)c1cccc(F)c1F | 0.5 µg/mL (≈ 1.41 µM) | 0.25 µg/mL (≈ 0.704 µM) | 16 µg/mL (≈ 45.1 µM) | 16 µg/mL (≈ 45.1 µM) | 32 | 32 |  | 
O=C(N/N=C/c1cc(Br)cc(Br)c1O)c1ccc(F)cc1 | 0.12 µg/mL (≈ 0.288 µM) |  | 32 µg/mL (≈ 76.9 µM) | 32 µg/mL (≈ 76.9 µM) | 267 | 267 |  | 0.25 µg/mL (≈ 0.601 µM)
O=C(N/N=C/c1cc(Cl)ccc1O)c1ccc(Br)c(Br)c1 | 0.06 µg/mL (≈ 0.139 µM) | 1 µg/mL (≈ 2.31 µM) | 16 µg/mL (≈ 37 µM) | 32 µg/mL (≈ 74 µM) | 267 | 533 |  | 
Cc1ccc(O)c(/C=N/NC(=O)c2ccc(Br)cc2Br)c1 | 1 µg/mL (≈ 2.43 µM) |  | 32 µg/mL (≈ 77.7 µM) | 16 µg/mL (≈ 38.8 µM) | 32 | 16 |  | 2 µg/mL (≈ 4.85 µM)
O=C(N/N=C/c1cc(Br)cc(Br)c1O)c1ccc(OC(F)(F)F)cc1F | 0.06 µg/mL (≈ 0.12 µM) | 0.5 µg/mL (≈ 1 µM) | 16 µg/mL (≈ 32 µM) | 16 µg/mL (≈ 32 µM) | 267 | 267 |  | 
O=C(N/N=C/c1ccc(Br)cc1O)c1cc(Br)cc(Br)c1 | 1 µg/mL (≈ 2.1 µM) | 1 µg/mL (≈ 2.1 µM) | 4 µg/mL (≈ 8.39 µM) | 16 µg/mL (≈ 33.5 µM) | 4 | 16 |  | 
O=C(N/N=C/c1ccc(Br)cc1O)c1ccc(OC(F)F)cc1 | 0.12 µg/mL (≈ 0.312 µM) |  | 32 µg/mL (≈ 83.1 µM) | 32 µg/mL (≈ 83.1 µM) | 267 | 267 |  | 1 µg/mL (≈ 2.6 µM)
O=C(N/N=C/c1c(O)ccc2ccccc12)c1cc(Br)ccc1Br | 0.25 µg/mL (≈ 0.558 µM) |  | 32 µg/mL (≈ 71.4 µM) | 16 µg/mL (≈ 35.7 µM) | 128 | 64 |  | 0.25 µg/mL (≈ 0.558 µM)
O=C(N/N=C/c1cc(Cl)ccc1O)c1cc(Br)ccc1Br | 0.25 µg/mL (≈ 0.578 µM) |  | 59 µg/mL (≈ 136 µM) | 32 µg/mL (≈ 74 µM) | 236 | 128 |  | 0.25 µg/mL (≈ 0.578 µM)
O=C(N/N=C/c1cc(Cl)cc(Cl)c1O)c1cc(Br)cc(Br)c1 | 0.5 µg/mL (≈ 1.07 µM) |  | 64 µg/mL (≈ 137 µM) | 64 µg/mL (≈ 137 µM) | 128 | 128 |  | 0.5 µg/mL (≈ 1.07 µM)
O=C(N/N=C/c1cc(Br)cc(Br)c1O)c1ccc(CF)cc1 | 0.5 µg/mL (≈ 1.16 µM) |  | 16 µg/mL (≈ 37.2 µM) | 16 µg/mL (≈ 37.2 µM) | 32 | 32 |  | 0.5 µg/mL (≈ 1.16 µM)
O=C(N/N=C/c1cc(Br)ccc1O)c1cccc(OC(F)F)c1 | 0.12 µg/mL (≈ 0.312 µM) |  | 8 µg/mL (≈ 20.8 µM) | 64 µg/mL (≈ 166 µM) | 66.6 | 533 |  | 1 µg/mL (≈ 2.6 µM)
O=C(N/N=C/c1cc(Br)cc(Br)c1O)c1cccc(Br)c1Br | 0.5 µg/mL (≈ 0.9 µM) | 2 µg/mL (≈ 3.6 µM) | 32 µg/mL (≈ 57.6 µM) | 16 µg/mL (≈ 28.8 µM) | 64 | 32 |  | 
O=C(N/N=C/c1cc(Br)ccc1O)c1ccc(C(F)(F)F)cc1F | 0.5 µg/mL (≈ 1.23 µM) | 1 µg/mL (≈ 2.47 µM) | 16 µg/mL (≈ 39.5 µM) | 16 µg/mL (≈ 39.5 µM) | 32 | 32 |  | 
Cc1ccc(O)c(/C=N/NC(=O)c2cc(Br)ccc2O)c1 | 0.25 µg/mL (≈ 0.716 µM) |  | 16 µg/mL (≈ 45.8 µM) | 16 µg/mL (≈ 45.8 µM) | 64 | 64 |  | 0.5 µg/mL (≈ 1.43 µM)
O=C(N/N=C/c1cccc(Br)c1O)c1cccc(C(F)(F)F)c1 | 1 µg/mL (≈ 2.58 µM) | 2 µg/mL (≈ 5.17 µM) | 16 µg/mL (≈ 41.3 µM) | 16 µg/mL (≈ 41.3 µM) | 16 | 16 |  | 
